From the RNAGym collection of RNA variant scans (doi:10.1038/s41586-018-0170-7)

B1: tRNA (parent)
chain: GUUCCGUUGGCGUAAUGGUAACGCGUCUCCCUCCUAAGGAGAAGACUGCGGGUUCGAGUCCCGUACGGAACG

Variants of: B1
Assay: yeast fitness, log relative to wild type (ln ratio); higher = fitter; tRNA-Arg(CCU), competitive growth, 37 C, 1 M NaCl
Summary of the method: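 Variants were counted by 125 bp paired-end Illumina sequencing after pools of a combinatorial tRNA-Arg(CCU) library, held on a HIS3 centromeric plasmid in BY4742 lacking the chromosomal gene, grew ~6.5 generations (~26.5 h) in SC-HIS 1M NaCl at 37 °C. Each genotype's fitness is the natural log of its generations relative to the wild type's. Generations were OD-scaled log2 output/input frequencies, inverse-variance weighted over replicates.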

Variant | yeast fitness (ln)
G1A U2G G6A C27U A43C C46U A70U C71U | -0.307
G1A G6A C27U A43C C46U C66A A69G A70G C71U | -0.302
G1A G6A C46U C66U A69G C71U | -0.0213
G6U C66A A69G A70U C71U | -0.408
U2G G6A A43C A69G A70U | -0.171
U2C C27U | -0.0171
G1A U2G G6A C27U A43C C46U C66A A70U | -0.219
U2G C66A C71U | -0.108
U2C G6A C66U C71U | -0.28
U2G G6U C66U A69G C71U | -0.239
U2C G6U C27U A43C A69G A70U C71U | -0.513
G1A G6U C27U A43C C66U C71U | -0.403
U2G G6A C27U C46U A70U C71U | -0.143
U2G G6U A43C C66U A70G | -0.338
G1A A43C C66U A70U | -0.21
U2C C27U A43C A69G A70G C71U | -0.0704
G1A G6A C46U A69G C71U | -0.252
U2C G6A A69G A70G C71U | -0.394
G6U C66A A69G A70U | -0.291
G6A C27U A43C C46U C66U A70G | -0.193
G1A U2C C46U C66U A70U C71U | -0.175

Variant | yeast fitness (ln)
G6U C27U C46U C66A A69G A70G | -0.243
G1A A43C C46U C66U A70U C71U | -0.323
U2C C46U C66A A70G C71U | -0.168
G1A G6A C46U C66A A70G C71U | -0.128
G1A A43C C46U C66U A69G C71U | -0.295
G1A G6U A43C C66A | -0.19
U2C G6U A43C C66U A69G C71U | -0.454
U2C G6U C27U C46U A70G | -0.0953
U2G G6A C46U C66A C71U | -0.134
G1A A43C C46U A70U C71U | -0.116
U2G G6U C27U C46U A70G C71U | -0.262
G1A U2G A43C | -0.0767
C27U A43C C66U A69G A70G | -0.255
U2C G6A C27U C66U C71U | -0.161
G1A U2G C27U C66A A70G | -0.25
G1A U2G C27U A43C C46U C66A A69G A70G C71U | -0.269
G1A U2G A43C C66A A70U C71U | -0.396
G1A G6A A43C A69G A70U | -0.224
U2C G6A C27U A43C C66U A70U C71U | -0.309
G1A U2C A43C C46U C66U A69G A70G | -0.0919
G1A C66A A70G | -0.0993

Variant | yeast fitness (ln)
G1A U2G C46U A70G C71U | -0.166
G1A G6U C46U C66A A70U C71U | -0.084
G6A A69G A70G | -0.0849
U2G G6A A43C C46U C66U A69G C71U | -0.303
U2C G6U C27U A43C C46U A70U C71U | -0.182
G1A C27U A43C C66U | -0.242
G6U C27U A43C C46U A69G A70G C71U | -0.356
G1A U2C G6A C46U A69G A70U C71U | -0.0787
U2G C27U A70U C71U | -0.0745
G1A G6U A69G A70U | -0.131
G1A G6A C27U A43C C66U A69G A70G | -0.383
G1A U2G G6A A43C C66U A70U C71U | -0.443
G1A U2G G6U C46U C66A A69G A70U C71U | -0.227
C27U C66U A70U C71U | -0.276
U2G C27U C66A A69G A70U | -0.155
U2G G6A C46U C66A | -0.093
U2C A43C C66U | -0.0874
U2C C27U C46U C66U C71U | -0.132
U2G G6U C46U C66A | -0.0648
G1A G6A A70U C71U | -0.153
G1A A43C C66A A69G A70G C71U | -0.249

Variant | yeast fitness (ln)
G1A G6A A43C A69G C71U | -0.335
G6U A43C C46U C66A | -0.00135
G1A G6U C27U A43C C46U A69G A70U | -0.347
U2G G6U C46U C66A A70G | -0.0357
U2C G6A C46U C66A A70U | -0.067
G1A C27U A43C C46U A69G A70G C71U | -0.336
G1A U2G C27U C66A A69G A70U C71U | -0.342
G1A U2G G6U C27U C46U C66U A70U C71U | -0.334
U2C C27U A43C C46U A69G C71U | -0.118
G1A U2G G6U C27U C46U C71U | -0.259
U2C G6A C27U A43C C46U C66U A69G A70G | -0.0296
U2C G6U A43C C66U | -0.161
G1A U2G C46U C66U A69G A70G | -0.172
U2G G6U A43C C46U A70G C71U | -0.229
U2C G6A C27U A43C C66A C71U | -0.333
U2C C27U C46U A70G | -0.0268
G1A U2G C27U A43C C66A A70U C71U | -0.499
G6U C27U C66U A69G A70U C71U | -0.416
U2C C27U C46U C66A A69G A70G C71U | -0.106
U2C G6U C27U A69G A70U C71U | -0.354
G1A U2C G6A C46U C66U A69G A70U C71U | -0.339
